Experimental data taken from ChEMBL document CHEMBL4002555, “Bioactive Pentacyclic Triterpenoids from the Leaves of Cleistocalyx operculatus” (J Nat Prod, 2016).

Legend:
RAW264.7 [1] = assay: Anti-inflammatory activity in mouse RAW264.7 cells assessed as inhibition of LPS-induced TNF-alpha production at 2 uM pretreated for 1 hr followed by LPS stimulation measured after 24 hrs by ELISA relative to control; format: functional
Method in brief: (§1)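 LPS-stimulated RAW 264.7 macrophages, with IL-6 and TNF-α production read separately. Test concentrations were 0.4, 2, 10 and 50 μM, and dexamethasone was the reference drug. Results are given as percent inhibition of cytokine production.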

HepG2 = assay: Cytotoxicity against human HepG2 cells after 72 hrs by MTT assay; format: functional, cell-based; conditions: HepG2, 72 h
Method in brief: (§2)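 MTT growth-inhibition assay in human HepG2 hepatocellular, NCI-N87 gastric and MCF-7 breast carcinoma lines, with a doxorubicin positive control. IC50 values are means ± SD from three individual experiments; >10.0 μM was taken as noncytotoxic.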

RAW264.7 [2] = assay: Anti-inflammatory activity in mouse RAW264.7 cells assessed as inhibition of LPS-induced TNF-alpha production at 10 uM pretreated for 1 hr followed by LPS stimulation measured after 24 hrs by ELISA relative to control; format: functional; method in brief: as §1
RAW264.7 [3] = assay: Anti-inflammatory activity in mouse RAW264.7 cells assessed as inhibition of LPS-induced TNF-alpha production at 50 uM pretreated for 1 hr followed by LPS stimulation measured after 24 hrs by ELISA relative to control; format: functional; method in brief: as §1
[4] = Cytotoxicity against mouse RAW264.7 cells assessed as growth inhibition at 50 uM after 72 hrs by MTT assay relative to control; format: cell-based; conditions: read-out: GI
MCF7 = assay: Cytotoxicity against human MCF7 cells after 72 hrs by MTT assay; format: functional, cell-based; conditions: MCF7, 72 h; method in brief: as §2
RAW264.7 [5] = assay: Anti-inflammatory activity in mouse RAW264.7 cells assessed as inhibition of LPS-induced IL-6 production at 50 uM pretreated for 1 hr followed by LPS stimulation measured after 24 hrs by ELISA relative to control; format: functional; method in brief: as §1
RAW264.7 [6] = assay: Anti-inflammatory activity in mouse RAW264.7 cells assessed as inhibition of LPS-induced IL-6 production at 10 uM pretreated for 1 hr followed by LPS stimulation measured after 24 hrs by ELISA relative to control; format: functional; method in brief: as §1
RAW264.7 [7] = assay: Anti-inflammatory activity in mouse RAW264.7 cells assessed as inhibition of LPS-induced IL-6 production at 2 uM pretreated for 1 hr followed by LPS stimulation measured after 24 hrs by ELISA relative to control; format: functional; method in brief: as §1
NCI-N87 = assay: Cytotoxicity against human NCI-N87 cells after 72 hrs by MTT assay; format: functional, cell-based; conditions: NCI-N87, 72 h; method in brief: as §2
RAW264.7 [8] = assay: Anti-inflammatory activity in mouse RAW264.7 cells assessed as inhibition of LPS-induced TNF-alpha production at 0.4 uM pretreated for 1 hr followed by LPS stimulation measured after 24 hrs by ELISA relative to control; format: functional; method in brief: as §1
RAW264.7 [9] = assay: Anti-inflammatory activity in mouse RAW264.7 cells assessed as inhibition of LPS-induced IL-6 production at 0.4 uM pretreated for 1 hr followed by LPS stimulation measured after 24 hrs by ELISA relative to control; format: functional; method in brief: as §1
[10] = Cytotoxicity against mouse RAW264.7 cells assessed as growth inhibition at 10 uM after 72 hrs by MTT assay relative to control; format: cell-based; conditions: read-out: GI

Structure (SMILES) | inhibition at 2 µM (RAW264.7 [1]) [%] | IC50 (HepG2) [µM] | inhibition at 10 µM (RAW264.7 [2]) [%] | inhibition at 50 µM (RAW264.7 [3]) [%] | inhibition at 72 h, 50 µM [4] [%] | IC50 (MCF7) [µM] | inhibition at 50 µM (RAW264.7 [5]) [%] | inhibition at 10 µM (RAW264.7 [6]) [%] | inhibition at 2 µM (RAW264.7 [7]) [%] | IC50 (NCI-N87) [µM] | inhibition at 0.4 µM (RAW264.7 [8]) [%] | inhibition at 0.4 µM (RAW264.7 [9]) [%] | inhibition at 72 h, 10 µM [10] [%]
CC1(C)CC[C@]2(C(=O)O)CC[C@]3(C)C(=C[C@@H](O)[C@@H]4[C@@]5(C)C[C@@H](O)[C@H](O)[C@@](C)(CO)[C@@H]5CC[C@]43C)[C@@H]2C1 | 53.7 | > 10 | 57.7 | 65.6 | < 5 | > 10 | 74.9 | 69.9 | 68.1 | > 10 |  |  | 
COC(=O)[C@]12CCC(C)(C)CC1=C1CC[C@@H]3[C@@]4(C)CC[C@H](O)C(C)(C)[C@@H]4CC[C@@]3(C)[C@]1(C(=O)O)CC2 |  | 5 |  |  |  | > 10 |  |  |  | 5.1 |  |  | 
C[C@H]1[C@@H]2[C@H]3CC[C@@H]4[C@@]5(C)CC[C@H](O)C(C)(C)[C@@H]5CC[C@@]4(C)[C@]3(C)CC[C@@]23C[C@@H](O)[C@]1(C)OC3=O | < 50 | > 10 | < 50 | < 50 |  | > 10 | < 50 | < 50 | < 50 | 7.3 | < 50 | < 50 | < 5
C[C@H]1[C@H](C)CC[C@]2(C(=O)O)CC[C@]3(C)C(=C[C@@H](O)[C@@H]4[C@@]5(C)C[C@@H](O)[C@H](O)[C@@](C)(CO)[C@@H]5CC[C@]43C)[C@H]12 | < 50 | > 10 | < 50 | < 50 |  | > 10 | < 50 | < 50 | < 50 | > 10 | < 50 | < 50 | < 5
CC1=CC[C@]2(C(=O)O)CC[C@]3(C=O)[C@H](CC[C@@H]4[C@@]5(C)CC[C@H](O)C(C)(C)[C@@H]5CC[C@]43C)[C@H]2[C@@H]1C | 14.1 | > 10 | 35.9 |  |  | > 10 |  | 53.8 | 19.2 | > 10 | 14.8 | 23.6 | < 5
C=C1CC[C@]2(C(=O)O)CC[C@]3(C)C(=CC[C@@H]4[C@@]5(C)C[C@@H](O)[C@H](O)C(C)(C)[C@@H]5CC[C@]43C)[C@@H]2[C@H]1C | < 50 | > 10 | < 50 | < 50 |  | > 10 | < 50 | < 50 | < 50 | > 10 | < 50 | < 50 | < 5
COC(=O)[C@@]12CC[C@]3(C(=O)O)[C@H](CC[C@@H]4[C@@]5(C)CC[C@H](O)C(C)(C)[C@@H]5CC[C@]43C)[C@@H]1[C@@H](C)C(C)=C[C@H]2O | < 50 | > 10 | < 50 | < 50 |  | > 10 | < 50 | < 50 | < 50 | > 10 | < 50 | < 50 | < 5
C=C1CC[C@]2(C(=O)O)CC[C@]3(C)C(=C[C@@H](O)[C@@H]4[C@@]5(C)C[C@@H](O)[C@H](O)[C@@](C)(CO)[C@@H]5CC[C@]43C)[C@@H]2[C@H]1C | < 50 | > 10 | < 50 | < 50 |  | > 10 | < 50 | < 50 | < 50 | > 10 | < 50 | < 50 | < 5
CC1=CC[C@]2(C(=O)O)CC[C@]3(C)[C@H](CC[C@@H]4[C@@]5(C)CC[C@H](O)C(C)(C)[C@@H]5CC[C@]43C)[C@H]2[C@@H]1C |  | 1.9 |  |  |  | 4.3 |  |  |  | 2.4 |  |  | 
C=C1CC[C@]2(C(=O)O)CC[C@]3(C)C(=CC[C@@H]4[C@@]5(C)C[C@@H](O)[C@H](O)[C@@](C)(CO)[C@@H]5CC[C@]43C)[C@@H]2[C@H]1C [ACTINIDIC ACID] | < 50 | > 10 | < 50 | < 50 |  | > 10 | < 50 | < 50 | < 50 | > 10 | < 50 | < 50 | < 5
CC1(C)CC[C@]2(C(=O)O)CC[C@]3(C)C(=CC[C@@H]4[C@@]5(C)C[C@@H](O)[C@H](O)[C@@](C)(CO)[C@@H]5CC[C@]43C)[C@@H]2C1 [ARJUNOLIC ACID] | < 50 | > 10 | < 50 | < 50 |  | > 10 | < 50 | < 50 | < 50 | > 10 | < 50 | < 50 | < 5
C[C@H]1[C@H](C)CC[C@]2(C(=O)O)CC[C@]3(C)C(=CC[C@@H]4[C@@]5(C)C[C@@H](O)[C@H](O)[C@@](C)(CO)[C@@H]5CC[C@]43C)[C@H]12 [ASIATIC ACID] | < 50 | > 10 | < 50 | < 50 |  | > 10 | < 50 | < 50 | < 50 | > 10 | < 50 | < 50 | < 5
C[C@H]1[C@H](C)CC[C@]2(C(=O)O)CC[C@]3(C)C(=CC[C@@H]4[C@@]5(C)C[C@@H](O)[C@H](O)C(C)(C)[C@@H]5CC[C@]43C)[C@H]12 [COROSOLIC ACID] | < 50 | > 10 | < 50 | < 50 |  | > 10 | < 50 | < 50 | < 50 | 4.4 | < 50 | < 50 | < 5
C[C@@H]1C[C@H]2[C@@H]3CCC4=CC(=O)C=C[C@]4(C)[C@@]3(F)[C@@H](O)C[C@]2(C)[C@@]1(O)C(=O)CO [DEXAMETHASONE] | 71.8 |  | 79.2 | 86.1 |  |  | 84.9 | 80.4 | 75.9 |  |  |  | 
COc1cccc2c1C(=O)c1c(O)c3c(c(O)c1C2=O)C[C@@](O)(C(=O)CO)C[C@@H]3O[C@H]1C[C@H](N)[C@H](O)[C@H](C)O1 [DOXORUBICIN] |  |  |  |  |  |  |  |  |  | 1.6 |  |  | 
C=C1[C@@H](O)[C@H](O)C[C@]2(C)[C@H]3CC=C4[C@@H]5[C@@H](C)[C@H](C)CC[C@]5(C(=O)O)CC[C@@]4(C)[C@]3(C)CC[C@@H]12 [ILEKUDINOL B] |  | > 10 |  |  |  | > 10 |  |  |  | 9.1 |  |  | 
CC1(C)CC[C@]2(C(=O)O)CC[C@]3(C)C(=CC[C@@H]4[C@@]5(C)C[C@@H](O)[C@H](O)C(C)(C)[C@@H]5CC[C@]43C)[C@@H]2C1 [MASLINIC ACID] | < 50 | > 10 | < 50 | < 50 |  | > 10 | < 50 | < 50 | < 50 | > 10 | < 50 | < 50 | < 5
CC1(C)CC[C@]2(C(=O)O)CC[C@]3(C)C(=CC[C@@H]4[C@@]5(C)CC[C@H](O)C(C)(C)[C@@H]5CC[C@]43C)[C@@H]2C1 [OLEANOLIC_ACID] |  | > 10 |  |  |  | > 10 |  |  |  | > 10 |  |  | 
C[C@H]1[C@H](C)CC[C@]2(C(=O)O)CC[C@]3(C)C(=CC[C@@H]4[C@@]5(C)CC[C@H](O)C(C)(C)[C@@H]5CC[C@]43C)[C@H]12 [URSOLIC ACID] |  | > 10 |  |  |  | 6.6 |  |  |  | 4.2 |  |  | 
